How the values were obtained:
[1] = molecular target: T1, Adrenergic receptor alpha-1 (Rattus norvegicus, UniProt P15823+P23944+P43140); assay: In vitro binding affinity towards alpha-1 adrenergic receptor in rat cerebral cortex membranes; type: cell membranes, Membrane
T1 sequence (P15823 whole entry): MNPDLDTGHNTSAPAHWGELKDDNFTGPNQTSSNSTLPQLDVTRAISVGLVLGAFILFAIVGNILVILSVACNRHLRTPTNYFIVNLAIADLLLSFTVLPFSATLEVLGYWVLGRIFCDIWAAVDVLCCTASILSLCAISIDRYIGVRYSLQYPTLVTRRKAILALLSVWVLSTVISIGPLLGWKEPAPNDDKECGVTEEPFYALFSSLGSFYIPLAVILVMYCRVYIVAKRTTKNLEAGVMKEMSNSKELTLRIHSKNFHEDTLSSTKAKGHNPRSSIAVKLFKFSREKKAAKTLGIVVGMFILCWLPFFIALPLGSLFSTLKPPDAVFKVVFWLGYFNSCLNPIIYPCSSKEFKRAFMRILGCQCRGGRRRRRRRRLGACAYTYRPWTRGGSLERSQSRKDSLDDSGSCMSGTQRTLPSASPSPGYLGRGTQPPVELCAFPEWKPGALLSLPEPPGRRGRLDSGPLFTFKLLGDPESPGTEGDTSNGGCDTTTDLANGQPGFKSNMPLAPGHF
T1 sequence (P23944 whole entry): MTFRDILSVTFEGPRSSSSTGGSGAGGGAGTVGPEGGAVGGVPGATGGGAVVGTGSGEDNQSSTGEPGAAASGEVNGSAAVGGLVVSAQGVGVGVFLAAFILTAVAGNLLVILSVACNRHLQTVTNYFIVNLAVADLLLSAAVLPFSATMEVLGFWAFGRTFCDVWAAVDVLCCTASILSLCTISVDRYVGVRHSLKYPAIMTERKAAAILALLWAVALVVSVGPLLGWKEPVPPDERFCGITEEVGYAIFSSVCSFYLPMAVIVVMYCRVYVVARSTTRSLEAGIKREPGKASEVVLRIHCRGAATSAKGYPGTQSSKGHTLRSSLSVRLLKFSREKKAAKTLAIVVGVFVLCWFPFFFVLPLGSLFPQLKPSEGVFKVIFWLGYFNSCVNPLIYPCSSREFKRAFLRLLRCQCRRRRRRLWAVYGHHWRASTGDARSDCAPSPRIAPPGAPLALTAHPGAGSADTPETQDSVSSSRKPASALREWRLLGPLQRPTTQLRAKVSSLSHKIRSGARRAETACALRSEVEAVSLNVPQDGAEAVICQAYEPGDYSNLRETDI
T1 sequence (P43140 whole entry): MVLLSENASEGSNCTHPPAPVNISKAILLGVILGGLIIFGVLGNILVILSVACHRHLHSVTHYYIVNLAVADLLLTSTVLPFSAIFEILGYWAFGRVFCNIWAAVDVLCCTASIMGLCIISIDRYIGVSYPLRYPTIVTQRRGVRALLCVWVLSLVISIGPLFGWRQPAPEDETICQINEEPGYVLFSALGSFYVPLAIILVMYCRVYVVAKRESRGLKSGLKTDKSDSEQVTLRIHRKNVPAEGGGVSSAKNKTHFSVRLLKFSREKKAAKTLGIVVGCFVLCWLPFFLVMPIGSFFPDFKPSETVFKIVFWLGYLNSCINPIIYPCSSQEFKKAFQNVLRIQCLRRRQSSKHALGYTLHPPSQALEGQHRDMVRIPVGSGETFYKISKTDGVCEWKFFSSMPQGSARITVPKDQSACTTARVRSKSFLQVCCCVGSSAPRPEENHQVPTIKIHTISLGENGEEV
In short: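 Rat cerebral cortex membranes in 50 mM Tris-HCl, 10 mM MgCl2, pH 7.4. About 250 µg protein incubated 30 min at 25 °C with 0.2 nM [3H]prazosin. Nonspecific binding with 10 µM phentolamine. Triplicates, filtration, scintillation counting. Ki by Cheng-Prusoff from iteratively fitted IC50. Prescreen at 10^-6 M, dose-response curves if displacement ≥55%.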

[2] = molecular target: T2, 5-hydroxytryptamine receptor 1A (Rattus norvegicus, UniProt P19327); assay: In vitro binding affinity towards 5-hydroxytryptamine 1A receptor in rat cerebral cortex membranes; type: cell membranes, Membrane
T2 sequence (P19327 whole entry): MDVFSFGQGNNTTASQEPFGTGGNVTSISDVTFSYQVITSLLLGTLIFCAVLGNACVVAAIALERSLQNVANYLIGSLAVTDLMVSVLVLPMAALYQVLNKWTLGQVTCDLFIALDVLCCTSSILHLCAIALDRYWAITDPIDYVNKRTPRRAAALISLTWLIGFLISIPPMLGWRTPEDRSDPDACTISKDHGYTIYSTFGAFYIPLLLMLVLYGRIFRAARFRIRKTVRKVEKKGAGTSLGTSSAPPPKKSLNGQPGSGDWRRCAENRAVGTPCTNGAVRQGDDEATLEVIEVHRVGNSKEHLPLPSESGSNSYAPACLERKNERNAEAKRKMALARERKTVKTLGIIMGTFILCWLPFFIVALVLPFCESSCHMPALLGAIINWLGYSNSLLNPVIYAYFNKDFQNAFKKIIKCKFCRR
In short: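 Rat cerebral cortex membranes, washed and preincubated 10 min at 37 °C. About 1 mg protein incubated 15 min at 37 °C with 0.6 nM [3H]8-OH-DPAT in 50 mM Tris-HCl pH 7.4 containing 10 nM clonidine and 30 nM prazosin. Nonspecific binding with 10 µM 5-HT. Triplicates, filtration, scintillation counting. Ki by Cheng-Prusoff from fitted IC50. Prescreen at 10^-6 M, full curves if displacement ≥55%.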

For `CCCCOc1ccccc1N1CCN(CCCN2CC(=O)N3CCCCC3C2=O)CC1` (configuration not stated), the Ki [1] was 13 nM and the Ki [2] was 92 nM.
With `O=C1C2CCCCN2C(=O)N1CCCCN1CCN(c2ccccc2Br)CC1` (configuration not stated) the Ki [1] was 6.2 nM and the Ki [2] was 3.4 nM.
`Cc1ccccc1N1CCN(CCCCN2C(=O)C3CCCN3C2=O)CC1` (configuration not stated) was tested, and the Ki [1] was 7 nM.
With `CCCCOc1ccccc1N1CCN(CCCCN2CC(=O)N3CCCC3C2=O)CC1` (configuration not stated) the Ki [1] was 10.5 nM and the Ki [2] was 8.7 nM.
With `CC(C)C(=O)Nc1cccc(N2CCN(CCCCN3C(=O)C4CCCN4C3=O)CC2)c1.Cl` (configuration not stated) the Ki [1] was 5425 nM and the Ki [2] was 193 nM.
In the case of `CC(C)C(=O)Nc1cccc(N2CCN(CCCCN3CC(=O)N4CCCCC4C3=O)CC2)c1` (configuration not stated), the Ki [1] is reported as 16140 nM and the Ki [2] is reported as 198 nM.
With `CCCNC(=O)c1ccccc1N1CCN(CCCN2C(=O)C3CCCN3C2=O)CC1` (configuration not stated) the Ki [1] was 608 nM and the Ki [2] was 808 nM.
`O=C1C2CCCCN2C(=O)N1CCCCN1CCN(c2ccccc2Oc2ccccc2)CC1` (configuration not stated) gave a Ki [1] of 2.4 nM and a Ki [2] of 0.6 nM.
Compound `CCCNC(=O)c1ccccc1N1CCN(CCCCN2CC(=O)N3CCCC3C2=O)CC1` (configuration not stated) has a Ki [1] of 1354 nM and a Ki [2] of 1230 nM.
`N#Cc1ccccc1N1CCN(CCCCN2C(=O)C3CCCN3C2=O)CC1` (configuration not stated) gave a Ki [1] of 4.9 nM and a Ki [2] of 4 nM.
For `N#Cc1ccccc1N1CCN(CCCCN2CC(=O)N3CCCCC3C2=O)CC1` (configuration not stated), the Ki [1] was 30 nM and the Ki [2] was 15 nM.
`N#Cc1ccccc1N1CCN(CCCN2C(=O)C3CCCCN3C2=O)CC1` (configuration not stated) gave a Ki [1] of 8.2 nM and a Ki [2] of 65 nM.
With `Cc1ccccc1N1CCN(CCCN2C(=O)C3CCCCN3C2=O)CC1` (configuration not stated) the Ki [1] was 5.7 nM and the Ki [2] was 220 nM.
With `CC(C)C(=O)Nc1cccc(N2CCN(CCCN3CC(=O)N4CCCC4C3=O)CC2)c1` (configuration not stated) the Ki [1] was 1440 nM and the Ki [2] was 266 nM.
`CCCCOc1ccccc1N1CCN(CCCCN2C(=O)C3CCCCN3C2=O)CC1` (configuration not stated) gave a Ki [1] of 5 nM and a Ki [2] of 2.2 nM.
For `CCCOC(=O)c1ccccc1N1CCN(CCCCN2C(=O)C3CCCN3C2=O)CC1` (configuration not stated), the Ki [1] was 41 nM and the Ki [2] was 4.8 nM.
`O=C1C2CCCCN2C(=O)CN1CCCN1CCN(c2cccc(C(F)(F)F)c2)CC1` (configuration not stated) was tested, and the Ki [1] was 339 nM and the Ki [2] was 179 nM.
With `Nc1cccc(N2CCN(CCCCN3C(=O)C4CCCCN4C3=O)CC2)c1` (configuration not stated) the Ki [1] was 231 nM and the Ki [2] was 68 nM.
Compound `Nc1cccc(N2CCN(CCCN3C(=O)C4CCCN4C3=O)CC2)c1` (configuration not stated) has a Ki [1] of 393 nM and a Ki [2] of 1180 nM.
In the case of `CCCNC(=O)c1ccccc1N1CCN(CCCCN2C(=O)C3CCCCN3C2=O)CC1` (configuration not stated), the Ki [1] is reported as 521 nM and the Ki [2] is reported as 378 nM.
For `O=C1C2CCCN2C(=O)CN1CCCCN1CCN(c2cccc(C(F)(F)F)c2)CC1` (configuration not stated), the Ki [1] was 72 nM and the Ki [2] was 5.5 nM.
`COc1ccccc1N1CCN(CCCN2CC(=O)N3CCCCC3C2=O)CC1` (configuration not stated) was tested, and the Ki [1] was 29 nM and the Ki [2] was 143 nM.
`O=C1C2CCCN2C(=O)N1CCCN1CCN(c2cccc(Br)c2)CC1` (configuration not stated) gave a Ki [1] of 25 nM and a Ki [2] of 34 nM.
`CCCOC(=O)c1ccccc1N1CCN(CCCN2C(=O)C3CCCCN3C2=O)CC1` (configuration not stated) showed a Ki [1] of 13 nM and a Ki [2] of 46 nM.
In the case of `CC(C)C(=O)Nc1cccc(N2CCN(CCCN3C(=O)C4CCCCN4C3=O)CC2)c1` (configuration not stated), the Ki [1] is reported as 4430 nM and the Ki [2] is reported as 776 nM.
`CCCNC(=O)c1ccccc1N1CCN(CCCN2CC(=O)N3CCCCC3C2=O)CC1` (configuration not stated) gave a Ki [1] of 811 nM and a Ki [2] of 4610 nM.
For `Cc1ccccc1N1CCN(CCCN2CC(=O)N3CCCC3C2=O)CC1` (configuration not stated), the Ki [1] was 17 nM and the Ki [2] was 48 nM.
Work on `CCCOC(=O)c1ccccc1N1CCN(CCCN2CC(=O)N3CCCC3C2=O)CC1` (configuration not stated) yielded a Ki [1] of 12 nM.
For `CCCCOc1ccccc1N1CCN(CCCN2C(=O)C3CCCN3C2=O)CC1` (configuration not stated), the Ki [1] was 6.4 nM and the Ki [2] was 15 nM.
`N#Cc1ccccc1N1CCN(CCCN2CC(=O)N3CCCC3C2=O)CC1` (configuration not stated) was tested, and the Ki [1] was 17 nM and the Ki [2] was 27 nM.
With `COc1ccccc1N1CCN(CCCCN2CC(=O)N3CCCC3C2=O)CC1` (configuration not stated) the Ki [1] was 25 nM and the Ki [2] was 12 nM.
`CCS(=O)(=O)Nc1cccc(N2CCN(CCCCN3C(=O)C4CCCN4C3=O)CC2)c1` (configuration not stated) gave a Ki [1] greater than 1000 nM.
`O=C1C2CCCCN2C(=O)N1CCCCN1CCN(c2cccc(Br)c2)CC1` (configuration not stated) was tested, and the Ki [1] was 5.9 nM and the Ki [2] was 5.4 nM.
Compound `Cc1ccccc1N1CCN(CCCCN2CC(=O)N3CCCCC3C2=O)CC1` (configuration not stated) has a Ki [1] of 27 nM and a Ki [2] of 32 nM.
`CCCOC(=O)c1ccccc1N1CCN(CCCCN2CC(=O)N3CCCCC3C2=O)CC1` (configuration not stated) showed a Ki [1] of 392 nM and a Ki [2] of 28 nM.
